Experimental data taken from ChEMBL document CHEMBL4270533, “Lipidated α/α-AA heterogeneous peptides as antimicrobial agents” (Eur J Med Chem, 2018).
In brackets after ≈: the same amount, converted by molar mass. Values belong to the molecule of their own block, whether it stands above or below them.

Key:
[1] = Hemolytic activity in human RBC after 1 hr; assay type: ADME, cell-based, Erythrocyte; details: red blood cells (erythrocytes)
How it was run: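 Fresh human erythrocytes, PBS-washed (1000g, 10 min), as a 5% v/v suspension mixed 1:1 with two-fold compound dilutions. Incubated 1 h at 37 °C, then centrifuged. Supernatant hemoglobin read at 540 nm. PBS served as 0% lysis and 0.1% Triton X-100 as 100% lysis; % hemolysis computed relative to these.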

[2] = system: Staphylococcus aureus; test: Antimicrobial activity against methicillin-resistant Staphylococcus aureus ATCC 33591 after 18 hrs; assay type: functional; details: ATCC 33591, 18 h
How it was run: (§1)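 Broth microdilution. A colony was grown overnight in trypticase soy broth at 37 °C with shaking, then regrown to mid-log phase. 10^6 CFU/mL inoculum was mixed 1:1 with peptide dilutions (100 to 0.5 μg/mL) and incubated 18 h at 37°C. Read at OD600; MIC is the lowest concentration inhibiting growth. Three experiments, each in duplicate.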

[3] = system: Klebsiella pneumoniae; test: Antimicrobial activity against Klebsiella pneumoniae ATCC 13383 after 18 hrs; assay type: functional; details: ATCC 13383, 18 h
How it was run: (§2)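 Broth microdilution. Bacteria grown overnight in trypticase soy broth at 37 °C with shaking, then regrown to mid-log phase. 10^6 CFU/mL mixed 1:1 with peptide (100 to 0.5 μg/mL) and incubated 18 h at 37 °C. MIC taken as the lowest concentration inhibiting growth by OD600. Untreated bacteria served as control. Three experiments, each in duplicate.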

[4] = Selectivity ratio of HC50 for hemolytic activity in human RBC to MIC for methicillin-resistant Staphylococcus aureus ATCC 33591; assay type: toxicity; details: red blood cells (erythrocytes)
[5] = system: Escherichia coli; test: Antimicrobial activity against Escherichia coli JM109 after 18 hrs; assay type: functional; details: JM109, 18 h; how it was run: as §2
[6] = system: Staphylococcus epidermidis; test: Antimicrobial activity against methicillin-resistant Staphylococcus epidermidis RP62A after 18 hrs; assay type: functional; how it was run: as §1
[7] = system: Enterococcus faecalis; test: Antimicrobial activity against vancomycin-resistant Enterococcus faecalis ATCC 700802 after 18 hrs; assay type: functional; details: ATCC 700802, 18 h; how it was run: as §1
[8] = system: Escherichia coli; test: Bactericidal activity against Escherichia coli assessed as time required for bacterial kill at 12.5 ug/ml by time kill assay; assay type: functional
[9] = system: Escherichia coli; test: Bactericidal activity against Escherichia coli assessed as time required for bacterial kill at 25 to 50 ug/ml by time kill assay; assay type: functional

SMILES: CCCCCCCCCCCCCCCC(=O)N[C@@H](CCCCN)C(=O)NCCN(C(=O)CCc1ccccc1)[C@@H](CCCCN)C(=O)NCCN(C(=O)CCc1ccccc1)[C@@H](CCCCN)C(=O)NCCN(C(=O)CCc1ccccc1)[C@@H](CCCCN)C(N)=O
HC50 at 1 h [1]: 250 µg/mL | MIC [2]: 1.5 to 3 µg/mL (≈ 1.16 to 2.32 µM) | MIC [3]: > 25 µg/mL | selectivity ratio [4]: 83 | MIC [5]: 1.5 to 3 µg/mL (≈ 1.16 to 2.32 µM) | MIC [6]: 3 to 6 µg/mL (≈ 2.32 to 4.64 µM) | MIC [7]: 6 to 12 µg/mL (≈ 4.64 to 9.27 µM)

SMILES: CCCCCCCCCCCC(=O)N[C@@H](CCCCN)C(=O)NCCN(C(=O)CCc1ccccc1)[C@@H](CCCCN)C(N)=O
MIC [2]: > 25 µg/mL | MIC [3]: > 25 µg/mL | MIC [5]: > 25 µg/mL | MIC [6]: > 25 µg/mL | MIC [7]: > 25 µg/mL

SMILES: CCCCCCCCCCCCCCCC(=O)NCCN(C(=O)CCc1ccccc1)[C@@H](CCCCN)C(N)=O
MIC [2]: 25 µg/mL (≈ 44.7 µM) | MIC [3]: > 25 µg/mL | MIC [5]: > 25 µg/mL | MIC [6]: > 25 µg/mL | MIC [7]: > 25 µg/mL

SMILES: CCCCCCCCCCCCCCCC(=O)N[C@@H](CCCCN)C(=O)NCCN(C(=O)CCc1ccccc1)[C@@H](CCCCN)C(=O)NCCN(C(=O)CCc1ccccc1)[C@@H](CCCCN)C(N)=O
HC50 at 1 h [1]: 31.2 µg/mL | MIC [2]: < 3 µg/mL | MIC [3]: > 25 µg/mL | selectivity ratio [4]: 10.4 | MIC [5]: 1.5 to 3 µg/mL (≈ 1.51 to 3.03 µM) | MIC [6]: > 25 µg/mL | MIC [7]: > 25 µg/mL

SMILES: CCCCCC(=O)N[C@@H](CCCCN)C(=O)NCCN(C(=O)CCc1ccccc1)[C@@H](CCCCN)C(N)=O
MIC [2]: > 25 µg/mL | MIC [3]: > 25 µg/mL | MIC [5]: > 25 µg/mL | MIC [6]: > 25 µg/mL | MIC [7]: > 25 µg/mL

SMILES: CCCCCCCCCC(=O)N[C@@H](CCCCN)C(=O)NCCN(C(=O)CCc1ccccc1)[C@@H](CCCCN)C(N)=O
MIC [2]: > 25 µg/mL | MIC [3]: > 25 µg/mL | MIC [5]: > 25 µg/mL | MIC [6]: > 25 µg/mL | MIC [7]: > 25 µg/mL

SMILES: CCCCCCCCCCCCCCCC(=O)N[C@@H](CCCCN)C(=O)NCCN(C(=O)CCc1ccccc1)[C@@H](CCCCN)C(N)=O
HC50 at 1 h [1]: 31.2 µg/mL | MIC [2]: 1.5 to 3 µg/mL (≈ 2.18 to 4.37 µM) | MIC [3]: 6 to 12 µg/mL (≈ 8.73 to 17.5 µM) | selectivity ratio [4]: 10.4 | MIC [5]: 1.5 to 3 µg/mL (≈ 2.18 to 4.37 µM) | MIC [6]: 3 to 6 µg/mL (≈ 4.37 to 8.73 µM) | MIC [7]: 6 to 12 µg/mL (≈ 8.73 to 17.5 µM)

SMILES: CCCCCCCCCCCCCC(=O)N[C@@H](CCCCN)C(=O)NCCN(C(=O)CCc1ccccc1)[C@@H](CCCCN)C(N)=O
MIC [2]: 12 to 25 µg/mL (≈ 18.2 to 37.9 µM) | MIC [3]: > 25 µg/mL | MIC [5]: 6 to 12 µg/mL (≈ 9.11 to 18.2 µM) | MIC [6]: > 25 µg/mL | MIC [7]: > 25 µg/mL

SMILES: CCCCCCCC(=O)N[C@@H](CCCCN)C(=O)NCCN(C(=O)CCc1ccccc1)[C@@H](CCCCN)C(N)=O
MIC [2]: > 25 µg/mL | MIC [3]: > 25 µg/mL | MIC [5]: > 25 µg/mL | MIC [6]: > 25 µg/mL | MIC [7]: > 25 µg/mL

MIC [3]: 3 µg/mL (≈ 4.55 µM) | MIC [5]: 3 µg/mL (≈ 4.55 µM)
SMILES: CCCCCCCCCCCCCCCC(=O)N[C@@H](CCCCN)C(=O)NCCN(C(=O)CCCN)[C@@H](Cc1ccccc1)C(N)=O
Time [8]: 120 min | HC50 at 1 h [1]: 125 µg/mL | Time [9]: 60 min
